Laboratory results: ChEMBL document CHEMBL3352663, “Inhibition of group IVA cytosolic phospholipase A2 by thiazolyl ketones in vitro, ex vivo, and in vivo” (J Med Chem, 2014)
Activity calls are given as the source filed them. No cut-off for these calls is given here.

Tests used:
[1] = molecular target: T1, Cytosolic phospholipase A2 (Homo sapiens) (UniProt P47712); test: Inhibition of human recombinant GIVA cPLA2 using 400 uM Triton X-100/97 uM PAPC/1.8 uM 14C-labeled PAPC/3uM PIP2 substrate mixedmicelles at 0.091 mole fraction
T1 sequence (whole entry): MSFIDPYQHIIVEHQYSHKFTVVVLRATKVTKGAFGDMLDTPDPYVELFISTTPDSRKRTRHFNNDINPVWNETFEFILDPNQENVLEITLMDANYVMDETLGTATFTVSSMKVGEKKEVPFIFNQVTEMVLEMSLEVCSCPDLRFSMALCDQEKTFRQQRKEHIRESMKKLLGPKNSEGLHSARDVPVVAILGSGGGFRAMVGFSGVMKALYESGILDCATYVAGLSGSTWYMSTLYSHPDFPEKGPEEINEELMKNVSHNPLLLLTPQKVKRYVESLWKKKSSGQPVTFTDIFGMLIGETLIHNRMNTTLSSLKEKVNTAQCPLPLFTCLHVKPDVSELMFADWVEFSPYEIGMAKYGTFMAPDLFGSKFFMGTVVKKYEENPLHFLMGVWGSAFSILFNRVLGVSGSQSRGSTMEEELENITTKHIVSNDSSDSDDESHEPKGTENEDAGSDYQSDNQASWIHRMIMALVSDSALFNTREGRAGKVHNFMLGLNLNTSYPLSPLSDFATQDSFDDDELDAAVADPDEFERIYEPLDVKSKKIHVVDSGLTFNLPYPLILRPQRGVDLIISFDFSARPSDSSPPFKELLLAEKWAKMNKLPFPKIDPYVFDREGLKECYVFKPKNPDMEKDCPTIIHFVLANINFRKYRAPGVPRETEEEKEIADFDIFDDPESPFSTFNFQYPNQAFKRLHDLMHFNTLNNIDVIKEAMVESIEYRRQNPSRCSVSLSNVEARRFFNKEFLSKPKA

[2] = test system: SW982; test: Inhibition of IL-1beta-induced arachidonic acid release in human SW982 cells using [3H]AA at 10 uM by liquid scintillation counting; type: functional; details: for inhibition at 10 µM: SW982, 4 h
In short: (§1)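 SW982 synovial sarcoma cells were serum-starved and labelled overnight with 3H-AA (0.4 µCi/mL) and 14C-OA (0.067 µCi/mL), then washed with PBS/fBSA. They were pretreated 1 h with inhibitor (10 µM single point, or 0-20 µM for IC50), then stimulated with IL-1β 10 ng/mL for 4 h. Released radioactivity was counted by scintillation relative to total incorporated label; DMSO served as vehicle; ≥3 independent experiments in triplicate.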

[3] = organism: Homo sapiens; test: Inhibition of human recombinant GV sPLA2 using 400 uM Triton X-100/98.3 uM PAPC/1.7 uM 14C-labeled PAPC substrate mixedmicelles at 1 uM
[4] = test system: SW982; test: Inhibition of IL-1beta-induced arachidonic acid release in human SW982 cells using [3H]AA by liquid scintillation counting; type: functional, cell-based
In short: as §1

[5] = molecular target: T1, Cytosolic phospholipase A2 (Homo sapiens); test: Inhibition of human recombinant GIVA cPLA2 at 1 uM in vitro vesicle assay
In short: (§2)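 Recombinant human GIVA cPLA2 was preincubated with 1% DMSO ± inhibitor (80 s at 37 °C, then 10 min at 25 °C). Sonicated vesicles of 1-palmitoyl-2-[14C]arachidonyl-PC (0.2 μM) were added and incubated 1 h at 37 °C. The reaction was stopped with chloroform/methanol. Single-point tests used 1 µM inhibitor; IC50 determinations used 0-3 µM.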

[6] = molecular target: T1, Cytosolic phospholipase A2 (Homo sapiens); test: Inhibition of human recombinant GIVA cPLA2 using 400 uM Triton X-100/97 uM PAPC/1.8 uM 14C-labeled PAPC/3uM PIP2 substrate mixedmicelles
In short: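 Modified Dole assay of recombinant human GIVA cPLA2. Mixed micelles contained 400 µM Triton X-100, 97 µM PAPC, 1.8 µM 14C-PAPC and 3 µM PIP2 in 100 mM HEPES pH 7.5 with 90 µM CaCl2, 2 mM DTT and 0.1 mg/mL BSA. Percent inhibition was measured at 0.091 mole fraction inhibitor. XI(50) is the mole fraction giving 50% inhibition.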

[7] = test system: SW982; test: Inhibition of IL-1beta-induced oleic acid release in human SW982 cells using [3H]OA at 0 to 20 uM by liquid scintillation counting; type: functional, cell-based
[8] = test system: SW982; test: Inhibition of IL-1beta-induced oleic acid release in human SW982 cells using [3H]OA at 10 uM by liquid scintillation counting; type: functional; details: SW982, 4 h
[9] = molecular target: T2, Cytosolic phospholipase A2 (Homo sapiens, UniProt P47712); test: Inhibition of human recombinant GIVA cPLA2 in vitro vesicle assay
T2 sequence (P47712 whole entry): T1 sequence (whole entry)
In short: as §2

[10] = test system: Mus musculus; test: Antiinflammatory activity in DBA/1 mouse […] model assessed as reduction in articular cavity at 7.5 mg/kg, ip treatment started on day 21 after second […] measured on day 32; type: functional, organism-based; set-up: dose 7.5 mg/kg
In short: (§3)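 Prophylactic collagen-induced arthritis in male DBA/1 mice. Bovine type II collagen (2 mg/mL) was emulsified 1:1 in Freund's complete adjuvant and 0.1 mL injected at the tail base on day 0, with a booster on day 21. Daily ip dosing in DMSO at 2 mL/Kg began 1 h before the booster. Arthritis index was scored through day 41. Histology groups were killed at day 32 after […] of dosing; hind paws were scored blind (0-5) for infiltration, hyperplasia and damage.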

[11] = test system: Mus musculus; test: Antiinflammatory activity in DBA/1 mouse […] model assessed as reduction in peripheral tissue inflammatory cell infiltration at 7.5 mg/kg, ip treatment started on day 21 after […] measured on day 32; type: functional, organism-based; set-up: dose 7.5 mg/kg
In short: as §3

[12] = test system: Mus musculus; test: Antiinflammatory activity in DBA/1 mouse […] assessed as reduction in capillary and synovial hyperplasia at 7.5 mg/kg, ip treatment started on day 21 after […] measured on day 32; type: functional, organism-based; set-up: dose 7.5 mg/kg
In short: as §3

[13] = test system: Mus musculus; test: Reduction in PGE2 level in DBA/1 mouse plasma at 0.3 mg/kg, ip by EIA analysis relative to control; type: functional, organism-based; set-up: dose 0.3 mg/kg
In short: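 Plasma came from collagen-induced arthritic DBA/1 mice at termination, about 5 h after the last daily ip dose. Samples were diluted 1:1000-1:6000 in EIA buffer and incubated 18 h at 4 °C in a PGE2 EIA, read at OD550. Levels are expressed relative to DMSO-vehicle arthritic mice; n=10-11 per group, ±SD.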

[14] = Homo sapiens, SW982, 4 h, read-out: IC50

SMILES	inhibition [1] [%]	inhibition at 10 µM [2] [%]	inhibition [3] [%]	IC50 [4, 14] [µM]	inhibition [5]	XI50 (mole fraction) [6]	inhibition [7]	inhibition at 10 µM [8] [%]	IC50 ([4]; sw982)	IC50 [9]	inhibition [10]	inhibition [11]	inhibition [12]	inhibition [13]	inhibition [2]
CCCCCCCCc1ccc(OCC(=O)c2nccs2)cc1	> 90	> 90	46	3.6	43%	0.02	inactive	–	–	–	–	–	–	–	–
O=C(COc1ccccc1)c1nccs1	40	12	0	–	26%	–	–	20	Not Active	Not Active	–	–	–	–	–
CCCCCCCCc1ccc(OCC(=O)c2nc3ccccc3s2)cc1	> 90	71	55	5.3	inactive	0.06	–	35	–	–	–	–	–	–	–
O=C(COc1ccc(-c2ccccc2)cc1)c1nccs1	80	73	41	2.8	26%	–	–	25	–	Not Active	–	–	–	–	–
CCCCCCCCCCCCOCC(=O)c1nc(C(=O)OCC)cs1	48	9	48	–	21%	–	inactive	–	Not Active	Not Active	–	–	–	–	–
CN(Cc1cnc2nc(N)nc(N)c2n1)c1ccc(C(=O)N[C@@H](CCC(=O)O)C(=O)O)cc1	–	–	–	–	–	–	–	–	–	–	inactive	inactive	inactive	Active	–
CCCCCCCCc1ccc(OCC(=O)c2nc(CC(=O)OCC)cs2)cc1	64	71	50	5	25%	–	–	20	–	Not Active	–	–	–	–	–
O=C(COc1ccc(F)cc1)c1nccs1	58	–	4	–	7%	–	–	25	–	Not Active	–	–	–	–	inactive
CCCCCCCCCCCCOCC(=O)c1nc(CC(=O)OCC)cs1	49	–	55	–	inactive	–	inactive	–	–	–	–	–	–	–	inactive
